NS3 helicase inh – inhibitors of HCV NS3 helicase, primary screen, biochemical, Cy5 molecular beacon fluorescence; NS3 helicase DNA unwinding; inhibition, % at 10.9 µM; 290,000 tested, 0.56% active; AID 1800, 2009;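 active means inhibition above the mean of all tested compounds plus 3 SD, set per campaign, cut at about 35% in these data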;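 further: 0% = DMSO wells and 100% = thioflavine S control wells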
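Material: hepatitis C virus NS3 helicase domain fragment enzyme; measured by: Cy5 fluorescence, 0 and 60 min reads; control set: DMSO and thioflavine S; incubation: 60 min unwinding reaction at 25 °C after ATP addition; read-out basis: % inhibition from 60/0 min fluorescence ratio, DMSO 0%, thioflavine S 100%; repeats: singlicate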
FID counter – compounds displacing fluorescent DNA intercalator, primary screen, artefact control for HCV NS3 helicase inhibitor project, biochemical, FID fluorescence. inhibition, % at 7.9 µM. 290,000 tested, 0.17% active. DNA fluorescent intercalator displacement; in the data active means inhibition above about 37%;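 further: 0% = vehicle and 100% = reference compound; higher means more ethidium bromide displaced from hairpin DNA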
FGF22 binding-1 – binders of human FGF22 protein, primary screen, FGF22 synaptogenesis inhibitor project, biophysical, thermal shift, single point; Fibroblast growth factor 22 (Homo sapiens), Q9HCT0; recombinant FGF22 thermal shift, SYPRO orange fluorescence; percent of sucrose octasulfate shift, DMSO zero; AID 651658, 2012; 340,000 tested, 1.5% active; activity (Tm shift, normalised), % at 9.99 µM;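 active means mean Tm shift, scaled 0 neutral to 100 positive control, at about 1.3% or above, every replicate too, limit read from the data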
Target sequence (Q9HCT0 whole entry, looked up): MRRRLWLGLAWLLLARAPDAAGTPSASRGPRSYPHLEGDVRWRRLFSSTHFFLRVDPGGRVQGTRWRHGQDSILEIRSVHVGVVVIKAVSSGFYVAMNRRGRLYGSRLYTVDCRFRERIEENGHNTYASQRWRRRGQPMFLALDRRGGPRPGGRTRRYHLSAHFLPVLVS
ZTA counter – blocks Epstein-Barr virus ZTA, an EBNA-1 counter-screen; ZTA-DNA binding, fluorescence polarization; 320,000 tested, 0.15% active; inhibition, % at 11 µM; P03206; in the data active means inhibition above about 33%
Target sequence (P03206 whole entry, looked up): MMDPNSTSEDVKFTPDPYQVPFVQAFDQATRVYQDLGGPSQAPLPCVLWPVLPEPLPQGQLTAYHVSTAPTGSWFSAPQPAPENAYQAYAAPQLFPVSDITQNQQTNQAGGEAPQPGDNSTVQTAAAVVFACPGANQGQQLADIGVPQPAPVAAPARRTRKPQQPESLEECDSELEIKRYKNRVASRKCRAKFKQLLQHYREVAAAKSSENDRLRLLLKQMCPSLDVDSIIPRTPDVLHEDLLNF
GRIN3A LBD mod – binders of NR3A ligand-binding domain, primary screen, biophysical, differential scanning fluorimetry, uHTS | Tm shift relative to glycine control, % at 25 µM | NR3A LBD differential scanning fluorimetry, Tm shift; 0% = protein alone, 100% = glycine-bound protein | Glutamate receptor ionotropic, NMDA 3A (GRIN3A) ligand-binding domain | 340,000 tested, 2.5% active | AID 1259313, 2017;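 active means melting temperature shift of at least 10% of the positive control shift, at one fixed dose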
EBNA-1 inh – EBNA-1 DNA-binding inhibitors, primary screen, biochemical, fluorescence polarization; inhibition, % at 14.8 µM; 300,000 tested, 0.34% active; AID 1950, 2009; in the data active means inhibition above about 28%
FGF22 binding-2 – binders of human FGF22 protein, dose response, FGF22 synaptogenesis inhibitor project, biophysical, thermal shift, cherry-pick retest; 1,000 tested, 2% active; shares compounds with FGF22 binding-1; thermal shift activity, °C (ΔTm) at 38 µM; AID 720646, 2013; recombinant FGF22 thermal shift, SYPRO orange fluorescence;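 active means fitted rise in melting shift crosses a set limit at or below the top valid dose tested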
SYPRO no-protein – compound-only thermal shift signal without protein, dose response, artefact control for FGF22 binder project, biochemical, cherry-picked samples, RT-PCR instrument | shares compounds with FGF22 binding-1 | compound-only SYPRO orange thermal shift counter-screen, no protein | AC50, µM (titrated, usually from 38 µM) | 1,000 tested, 2% active | AID 743019, 2013;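 active means rising signal whose fitted curve reaches the 0.54 level within the top valid dose, showing a melting point, actives reach about 13 µM in these data; inactive means the rest, including activity in the opposite direction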; further: value is where the raw curve crosses a fixed level and not half-maximal
* = called active by the depositor; i = inactive; . = no result shown; [ ] = remark or other dose. In the library only some 3.6% were active in any assay of this set; here they are far more common.

SMILES	NS3 helicase inh	FID counter	FGF22 binding-1	ZTA counter	GRIN3A LBD mod	EBNA-1 inh	FGF22 binding-2	SYPRO no-protein
S=c1[nH]c2cc3ccccc3cc2[nH]1	-7	2	2.1*	-1	26*	1	0.069	i
N#Cc1cccc(-c2ccc([C@H]3[C@@H](CO)N4CCCCN(C(=O)Nc5ccccc5)C[C@@H]34)cc2)c1	.	.	0	.	.	.	.	.
COc1ccc(NC(=O)Nc2nnc(CC(=O)Nc3ccccc3)s2)cc1	4	-2	0	2	4	10	.	.
CC(=O)c1ccc(NC(=O)CC2Nc3cccc4cccc(c34)NC2=O)cc1 (configuration not stated)	35	-15	-1	2	-5	-22	.	.
O=c1c(Cl)c(O)c2cccc3c4ccccc4n1c23	5	-4	2.3*	2	-8	9	0.16	i
C[C@H](CO)N1C[C@H](C)[C@H](CN(C)S(=O)(=O)c2ccc(F)cc2)Oc2ccc(NC(=O)c3ccncc3)cc2C1=O	.	.	1.9*	.	.	.	0.048	i
CN(C(=O)c1ccccc1)C1c2c(ccc3ccccc23)OCC1CO (configuration not stated)	-16	0	0	-13	3	-10	.	.
CC(C)N(Cc1ccccc1)C(=O)COC(=O)C1CCN(c2ccc(C(F)(F)F)cn2)CC1	.	.	1.5*	.	5	.	-0.009	i
C[C@H](CO)N1C[C@H](C)[C@@H](CN(C)C(=O)Nc2cccc3ccccc23)Oc2c(NC(=O)C3CC3)cccc2C1=O	.	.	2.2*	.	.	.	0.11	i
O=C(N[C@H]1CC[C@@H](CCNS(=O)(=O)c2ccc(F)cc2)O[C@H]1CO)c1ccccn1	.	.	1.4*	.	.	.	0.003[42 µM]	i
CCOc1ccccc1N1CCN(C(=O)c2ccc(S(=O)(=O)Nc3ccccc3)cc2)CC1	.	.	0	-5	-16	.	.	.
C[C@@H]1CN([C@@H](C)CO)S(=O)(=O)c2ccc(-c3ccc(F)cc3)cc2O[C@@H]1CN(C)C(=O)Nc1ccccc1F	.	.	1.7*	.	.	.	0.088	i
O=C(CN1C(=O)NC(Cc2c[nH]c3ccccc23)C1=O)Nc1ccc(Br)cc1F (configuration not stated)	.	.	2.3*	-22	12*	.	-0.21	i
CC(=O)c1ccc(S(=O)(=O)N2CCN(CC(=O)Nc3ccc(Cl)c([N+](=O)[O-])c3)CC2)cc1	.	.	2.6*	-6	-4	.	0.023	i
O=C(CSc1nc2nc3c(cc2c(=O)n1-c1ccccc1)CCCC3)Nc1cccc2ccccc12	-2	-14	0	16	-2	9	.	.
Cc1ccc(C)c(N2CCN(C(=O)C34CC5CC(C3)CC(n3nnc(C)n3)(C5)C4)CC2)c1	-16	-51	16*	1	3	4	0.038	i
C[C@@H]1CN([C@H](C)CO)S(=O)(=O)c2ccc(-c3ccncc3)cc2O[C@H]1CN(C)S(C)(=O)=O	.	.	0	.	.	.	.	.
COc1cc(OC)cc(C(=O)Nc2ccc(S(=O)(=O)Nc3nc(C)cc(C)n3)cc2)c1	-1	-23	1.4*	1	3	5	0.05	i
Cc1ccc(-n2nnnc2-c2ccccc2)cc1	11	9	0	9	-1	7	.	.
CCC(=O)N1CC2(C1)[C@@H](c1ccccc1)[C@@H](CO)N2S(=O)(=O)Cc1ccccc1	.	.	0	.	.	.	.	.
COc1ccccc1N1C(=O)CC(Nc2ccc(N3CCOCC3)cc2)C1=O (configuration not stated)	28	-30	.	-13	-14	-21	.	.
CC(=O)N(C)C[C@@H]1Oc2cc(C3=CCCC3)ccc2S(=O)(=O)N([C@@H](C)CO)C[C@H]1C	.	.	0	.	.	.	.	.
OC[C@@H]1[C@H](c2ccc(-c3cccnc3)cc2)[C@H]2CN(Cc3ccccn3)CCCCN12	.	.	1.5*	.	.	.	0.26	i
CNC(=O)C[C@H]1CC[C@H]2[C@H](COc3ccc(NC(=O)Nc4cccc(F)c4)cc3C(=O)N2C)O1	.	.	0	.	.	.	.	.
COc1cc(/C=C2/S/C(=N/S(=O)(=O)Cc3ccccc3)NC2=O)c([N+](=O)[O-])cc1OC	18	-6	1.9*	27	-7	3	0.11	i
SMILES	NS3 helicase inh	FID counter	FGF22 binding-1	ZTA counter	GRIN3A LBD mod	EBNA-1 inh	FGF22 binding-2	SYPRO no-protein
CCOc1ccc(N2C(=O)C(CC(=O)Nc3ccccc3)N(Cc3ccccn3)C2=S)cc1 (configuration not stated)	-25	-21	1.5*	-18	0	-2	0.58	i
CCOC(=O)C1(C)CCCN(C(=O)c2cccc(C#N)c2)C1 (configuration not stated)	.	.	2.0*	.	.	.	-0.038	i
Cc1ccc(NC(=O)CN2C(=O)NC(Cc3c[nH]c4ccccc34)C2=O)cc1 (configuration not stated)	.	.	1.7*	4	-1	.	-0.52	i
COc1ccc(Oc2ccc(N/C=C3\CCCC3=O)cc2)cc1	8	-6	.	-5	-11	3	.	.
O=C(C[C@@H]1C=C[C@H](NC(=O)C2CCC2)[C@@H](CO)O1)NCCCN1CCOCC1	.	.	0	.	.	.	.	.
O=C(Nc1cccc(C(F)(F)F)c1)c1cccc(NS(=O)(=O)c2ccc(O)c(C(=O)O)c2)c1	-35	12	1.7*	9	32*	4	0.37	i
O=C(Nc1nc2c(F)cccc2s1)C1CC1	32	-7	0	-3	2	-5	.	.
COC(=O)C(CC#Cc1ccc2c(c1)[C@]1(C(=O)N2)[C@H](c2ccccc2OCCO)N2[C@H](c3ccccc3)[C@H](c3ccccc3)OC(=O)[C@H]2[C@@H]1C(=O)NC[C@H](O)c1ccccc1)C(=O)OC	.	.	0	.	.	.	.	.
C[C@@H]1CCCCO[C@@H](CN(C)S(=O)(=O)c2ccc(Cl)cc2)[C@H](C)CN([C@H](C)CO)C(=O)c2cc(NC(=O)Nc3ccc(F)cc3)ccc2O1	.	.	0	.	.	.	.	.
O=C(N[C@H]1CC[C@H](CCNS(=O)(=O)Cc2ccccc2)O[C@@H]1CO)c1ccccc1F	.	.	0	.	.	.	.	.
CO[C@@H]1CN(C)C(=O)c2ccc(NC(=O)C3CC3)cc2OC[C@H](C)N(C(=O)CN2CCOCC2)C[C@@H]1C	.	.	1.4*	.	.	.	0.023	i
C/C(=N\NC(=O)CNC(=O)c1ccncc1)c1ccc(C)cc1	7	-7	1.6*	4	-1	-8	0.043	i
C[C@H](CO)N1C[C@H](C)[C@@H](CN(C)Cc2ccc(Cl)c(Cl)c2)Oc2ccc(NS(C)(=O)=O)cc2C1=O	.	.	0	.	.	.	.	.

From PubChem
